NR1D1 modulator: modulators of human Rev-erb alpha DNA binding. activity, % at 10 µM. P20393. actives 0.79% (n = 370,000). Rev-erbα–FITC-DNA binding, fluorescence polarization, 90 min;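 active = activity above about 14%, limit read from the data; passing the limit was not always enough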;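 note: 0% = DMSO wells with 35 nM protein and 100% = DMSO wells with 750 nM protein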
Neddyl block: blocks human cullin neddylation; TR-FRET cullin neddylation, biochemical; actives 0.58% (n = 360,000); P61081+Q13564; calls only at 25 µM; in the data active = inhibition above about 36%
NR2E3 ag-1: agonists of human NR2E3 nuclear receptor; CHO-S Gal4-NCOR/VP16-NR2E3 two-hybrid, luciferase; inhibition of corepressor binding, % at 3.98 µM; actives 0.35% (n = 360,000); AID 602229;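 active = inhibition above the mean of all tested compounds plus 3 SD, cut at about 70% in these data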;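 note: 0% = DMSO with NR2E3 transfected cells and 100% = cells lacking NR2E3 construct; higher means lower luciferase signal from less NR2E3 corepressor binding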
Target sequence (Q9Y5X4 whole entry, looked up, the tested form may be a part): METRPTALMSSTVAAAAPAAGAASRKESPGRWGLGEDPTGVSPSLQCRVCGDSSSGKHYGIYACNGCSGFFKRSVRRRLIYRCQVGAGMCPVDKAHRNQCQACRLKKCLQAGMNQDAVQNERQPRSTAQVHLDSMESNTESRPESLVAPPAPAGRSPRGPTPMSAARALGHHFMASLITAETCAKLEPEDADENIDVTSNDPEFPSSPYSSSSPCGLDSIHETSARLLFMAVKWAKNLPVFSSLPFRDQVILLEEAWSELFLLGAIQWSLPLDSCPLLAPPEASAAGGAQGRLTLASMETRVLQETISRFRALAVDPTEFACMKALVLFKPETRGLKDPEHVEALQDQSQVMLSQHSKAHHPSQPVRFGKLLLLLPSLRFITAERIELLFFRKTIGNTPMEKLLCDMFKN
PG9 Ab binder: PG9 antibody binding by small molecule; TR-FRET gp120-PG9 antibody binding; inhibition, % at 6.7 µM; actives 0.43% (n = 360,000); in the data active = inhibition above about 8.5%
NR2E3 ag-2: NR2E3 (human) agonism. Q9Y5X4. GST-NR2E3/biotin-RetCOR TR-FRET, 1536-well. inhibition of corepressor binding, % at 4.78 µM. actives 0.12% (n = 320,000). AID 2300;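 active = percent inhibition above the cutoff of mean plus 3 SD of all tested compounds, set per screening campaign, cut at about 20% in these data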;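 note: 0% = DMSO wells and 100% = biotin wells as full block of FRET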
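Material: NR2E3–RetCOR corepressor complex | Quantity: 1.35 nM GST-tagged NR2E3 final | Schedule: 5 h at 4 °C | Replication: Singlicate compound wells | Reagent: RetCOR corepressor, biotinylated, 7 nM | Controls: Biotin wells as high control, 0.6% DMSO wells as low control | Signal: TR-FRET, Eu(K)-anti-GST donor, streptavidin-D2 acceptor, ex 340, em 617/671 nm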
NR2E3 ag confirm: NR2E3 agonism confirmed in two-hybrid assay; shares compounds with NR2E3 ag-1; CHO-S mammalian two-hybrid NR2E3-NCOR, luciferase luminescence; inhibition, % at 3.98 µM; actives 51% (n = 2,300);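 active = average inhibition above a cutoff equal to the mean inhibition of all tested compounds plus one SD, cut at about 70% in these data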;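 note: 0% = DMSO in NR2E3 cells and 100% = DMSO in cells lacking NR2E3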
VP16 counter: GAL4-VP16 reporter inhibition in NR2E3 agonist counterscreen. shares compounds with NR2E3 ag-1. CHO-S GAL4-VP16 luciferase reporter, luminescence. inhibition, % at 3.98 µM. actives 29% (n = 2,300). AID 624379;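 active = mean inhibition above a cutoff equal to the average over all tested compounds plus one standard deviation, cut at about 70% in these data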;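 note: luciferase from a UAS reporter driven by GAL4-VP16 transactivation; 0% = DMSO with VP16-transfected cells and 100% = DMSO with cells lacking VP16; higher means less reporter light so more repression of VP16 activity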
PG9 bind confirm: PG9 antibody binding, confirmed; inhibition, % at 6.7 µM; TR-FRET PG9 antibody binding, biochemical; actives 90% (n = 1,500); AID 651571; shares compounds with PG9 Ab binder; in the data active = inhibition above about 9%
PGV04 counter: binds control antibody PGV04 in PG9 binder counter-screen | TR-FRET PGV04 antibody-gp120 binding, biochemical | inhibition, % at 6.7 µM | actives 95% (n = 1,500) | shares compounds with PG9 Ab binder; in the data active = inhibition above about 9.5%
Neddyl conf: confirmation of human cullin neddylation inhibitors | AID 652217 | calls only at 25 µM | shares compounds with Neddyl block | TR-FRET cullin neddylation biochemical assay | actives 13% (n = 1,800); in the data active = inhibition above about 40%;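 note: neddylation substrate is the cullin 1 ring ligase complex with SKP2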
NR1D1 mod conf: Rev-erb alpha (human) modulation, hit confirmation. activation, % at 25 µM. shares compounds with NR1D1 modulator. Rev-erb alpha FITC-DNA binding, fluorescence polarization, 90 min. actives 61% (n = 3,000);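 active = activation at or above a set limit, or at least 3 SD above the negative control mean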;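 note: 0% = 35 nM protein with DMSO and 100% = 750 nM protein high control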
RORg DNA counter: RORgamma DNA-binding activity, dose-response counter-screen. shares compounds with NR1D1 modulator. purified RORgamma protein-FITC-DNA binding, fluorescence polarization. IC50, µM. actives 8% (n = 910);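 active = Compounds whose fitted half-maximal concentration for disrupting protein-DNA binding is below 10 micromolar; the record names Rev-erb in its text, so the target is in doubt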
Active calls of the source: *; i = inactive; . = no result given; + = active, no number. Sampled rows, rich in hits. Any-hit rate of the full collection: about 2%.

SMILES	NR1D1 modulator	Neddyl block	NR2E3 ag-1	PG9 Ab binder	NR2E3 ag-2	NR2E3 ag confirm	VP16 counter	others
CCc1[nH]nc(C(=O)N2CCCC(C(=O)c3cccc(C(F)(F)F)c3)C2)c1C (centres undefined)	-4.8	i	49.0	-2.9	-3.9	19.9	31.3
COc1ccc(C(=O)NC2CCCc3c2cnn3-c2cccc(C)c2C)o1 (centres undefined)	-4.1	i	65.2	-2.4	1.5	31.9	30.1
CC(=O)NCCNc1nc2c(-c3ccccc3)nnn2c2ccccc12	2.8	i	-22.0	1.2	0.5	.	.
Cc1cc(C(=O)CSc2ncnc3ccccc23)c(C)n1C1CC1	6.1	i	19.5	-2.2	1.8	.	.
N#Cc1c(-c2cccs2)nc(SCc2ccc(Cl)cc2)[nH]c1=O	0.0	i	78.1*	46.9*	.	97.3*	69.1	PG9 bind confirm=50.0*;PGV04 counter=61.2*
Cc1ccc2cc3cc(C(=O)NCc4ccco4)oc3nc2c1	2.8	+	51.9	1.1	-0.6	16.2	10.4	Neddyl conf=i
O=[N+]([O-])c1ccc(SN2CCCCC2)c([N+](=O)[O-])c1	9.6	.	.	-0.8	.	.	.
Cc1ccccc1Nc1nc(N)nc(CSc2nc3ccccc3c(=O)n2C)n1	21.7	i	87.9*	26.2*	-0.5	12.6	31.9	PG9 bind confirm=72.9*;PGV04 counter=81.7*
N#Cc1c(N)n(C2OC(CO)C(O)C2O)c2ncnc(N)c12 (centres undefined)	-4.5	i	88.9*	-2.0	.	96.0*	88.7*
Cc1[nH]nc2c1C(c1cccc(C(F)(F)F)c1)NC2=O (centres undefined)	2.4	.	.	0.7	.	.	.
Cc1c(CCCN)c2ccccc2n1Cc1ccccc1	-0.9	i	49.8	3.1	1.6	-4.2	4.1
O=C(COc1ccccc1F)Nc1ccc2c(c1)OCCO2	-1.9	i	73.5*	1.0	3.7	9.5	-5.9
Cc1nn(C)cc1C(C)NC(=O)c1cc(COc2cccc3cnccc23)on1 (centres undefined)	0.2	+	69.2	-2.9	-1.2	-7.6	32.3	Neddyl conf=+
Cc1cnc(NC(=O)CCCc2nc3ccccc3s2)s1	-2.8	i	109.0*	1.5	7.7	98.3*	23.3
CC(C)C(=O)Nc1ccc(N2CCN(C(=O)c3cccs3)CC2)cc1	4.9	i	-7.5	-2.7	2.7	.	.
COCCN(C(=O)COC(=O)Cc1coc2cc3c(cc12)CCC3)c1c(N)n(Cc2ccccc2)c(=O)[nH]c1=O	-0.2	i	-13.7	0.8	-2.9	.	.
C=CCn1c(C)cc(C(=O)COc2ccc(C)nc2[N+](=O)[O-])c1C	-1.8	i	71.4*	-0.7	-0.2	71.1*	52.9
O=C(O)[C@@H]1C[C@@H](O)CN1	2.2	.	.	-1.1	.	.	.
COc1ccc(NC(=O)CSc2nc3sc(C)cc3c(=O)n2C)c(OC)c1	-9.4	i	62.2	-1.2	-3.2	45.7	37.4
O=C1c2cccc3c(O)ccc(c23)C(=O)N1Cc1ccccc1	73.4*	i	63.7	-0.5	1.1	81.7*	60.1	NR1D1 mod conf=73.0*;RORg DNA counter=>40
Cc1ccc(C)c(C(=O)COc2ccc(C)nc2[N+](=O)[O-])c1	.	i	-8.4	-2.5	0.5	.	.

Source: PubChem
